Laboratory results: ChEMBL document CHEMBL1136635, “Modification of the N-terminus of peptidomimetic protein tyrosine phosphatase 1B (PTP1B) inhibitors: identification of analogues with cellular activity” (Bioorg Med Chem Lett, 2003)
Square brackets hold non-standard residues; d marks the D form. Peptide text beside a SMILES is read from it. sY = N[C@@H](Cc1ccc(OS(=O)(=O)O)cc1)C(=O)O; Nle = CCCC[C@H](N)C(=O)O

Key:
[1] = molecular target: T1, Tyrosine-protein phosphatase non-receptor type 1 (Homo sapiens, UniProt P18031); experiment: Inhibitory activity against human protein tyrosine phosphatase 1B (PTP1B)
T1 sequence (P18031 whole entry): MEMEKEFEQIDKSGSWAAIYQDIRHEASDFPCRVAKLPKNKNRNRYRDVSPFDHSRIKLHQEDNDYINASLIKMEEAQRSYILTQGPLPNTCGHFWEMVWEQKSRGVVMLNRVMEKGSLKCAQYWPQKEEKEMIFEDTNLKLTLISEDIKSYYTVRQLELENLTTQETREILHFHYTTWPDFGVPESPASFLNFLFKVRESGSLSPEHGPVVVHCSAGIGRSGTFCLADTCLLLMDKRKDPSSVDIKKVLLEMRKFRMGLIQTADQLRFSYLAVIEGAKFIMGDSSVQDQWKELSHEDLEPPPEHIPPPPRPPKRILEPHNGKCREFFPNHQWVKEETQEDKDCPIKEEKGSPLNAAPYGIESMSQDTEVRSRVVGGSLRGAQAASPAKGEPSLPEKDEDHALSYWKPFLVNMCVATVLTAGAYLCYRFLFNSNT
How it was run: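 Ki against a C-terminally truncated, soluble recombinant human PTP1B. Initial rates of pNPP hydrolysis are measured, and the Ki is computed by the Cornish-Bowden direct linear method.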

[2] = molecular target: T2, Tyrosine-protein phosphatase non-receptor type 1 (Homo sapiens) (UniProt P18031); experiment: Inhibitory activity against human protein tyrosine phosphatase 1B (PTP1B) at a concentration of 1 uM
T2 sequence (whole entry): T1 sequence (P18031 whole entry)
How it was run: (§1)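 Purified recombinant human enzyme constructs; PTP1B is a C-terminally truncated soluble form, tested alongside LAR and SHP-2. Activity is read as the initial rate of p-nitrophenyl phosphate (pNPP) hydrolysis and reported as percent inhibition. PTP1B is tested at 100, 10 and 1 µM, or 10 and 1 µM in the salicylate series; LAR and SHP-2 at 100 µM.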

[3] = molecular target: T2, Tyrosine-protein phosphatase non-receptor type 1 (Homo sapiens); experiment: Inhibitory activity against human protein tyrosine phosphatase 1B (PTP1B) at a concentration of 10 uM; how it was run: as §1
[4] = molecular target: Tyrosine-protein phosphatase non-receptor type 11, SHP-2 (Homo sapiens) (UniProt Q06124); experiment: Inhibitory activity against phosphatase (SHP-2) at a concentration of 100 uM
[5] = molecular target: Receptor-type tyrosine-protein phosphatase F (Homo sapiens) (UniProt P10586); experiment: Inhibitory activity against phosphatase (LAR) at a concentration of 100 uM; how it was run: as §1
Sequence of Receptor-type tyrosine-protein phosphatase F (Homo sapiens) (P10586 whole entry): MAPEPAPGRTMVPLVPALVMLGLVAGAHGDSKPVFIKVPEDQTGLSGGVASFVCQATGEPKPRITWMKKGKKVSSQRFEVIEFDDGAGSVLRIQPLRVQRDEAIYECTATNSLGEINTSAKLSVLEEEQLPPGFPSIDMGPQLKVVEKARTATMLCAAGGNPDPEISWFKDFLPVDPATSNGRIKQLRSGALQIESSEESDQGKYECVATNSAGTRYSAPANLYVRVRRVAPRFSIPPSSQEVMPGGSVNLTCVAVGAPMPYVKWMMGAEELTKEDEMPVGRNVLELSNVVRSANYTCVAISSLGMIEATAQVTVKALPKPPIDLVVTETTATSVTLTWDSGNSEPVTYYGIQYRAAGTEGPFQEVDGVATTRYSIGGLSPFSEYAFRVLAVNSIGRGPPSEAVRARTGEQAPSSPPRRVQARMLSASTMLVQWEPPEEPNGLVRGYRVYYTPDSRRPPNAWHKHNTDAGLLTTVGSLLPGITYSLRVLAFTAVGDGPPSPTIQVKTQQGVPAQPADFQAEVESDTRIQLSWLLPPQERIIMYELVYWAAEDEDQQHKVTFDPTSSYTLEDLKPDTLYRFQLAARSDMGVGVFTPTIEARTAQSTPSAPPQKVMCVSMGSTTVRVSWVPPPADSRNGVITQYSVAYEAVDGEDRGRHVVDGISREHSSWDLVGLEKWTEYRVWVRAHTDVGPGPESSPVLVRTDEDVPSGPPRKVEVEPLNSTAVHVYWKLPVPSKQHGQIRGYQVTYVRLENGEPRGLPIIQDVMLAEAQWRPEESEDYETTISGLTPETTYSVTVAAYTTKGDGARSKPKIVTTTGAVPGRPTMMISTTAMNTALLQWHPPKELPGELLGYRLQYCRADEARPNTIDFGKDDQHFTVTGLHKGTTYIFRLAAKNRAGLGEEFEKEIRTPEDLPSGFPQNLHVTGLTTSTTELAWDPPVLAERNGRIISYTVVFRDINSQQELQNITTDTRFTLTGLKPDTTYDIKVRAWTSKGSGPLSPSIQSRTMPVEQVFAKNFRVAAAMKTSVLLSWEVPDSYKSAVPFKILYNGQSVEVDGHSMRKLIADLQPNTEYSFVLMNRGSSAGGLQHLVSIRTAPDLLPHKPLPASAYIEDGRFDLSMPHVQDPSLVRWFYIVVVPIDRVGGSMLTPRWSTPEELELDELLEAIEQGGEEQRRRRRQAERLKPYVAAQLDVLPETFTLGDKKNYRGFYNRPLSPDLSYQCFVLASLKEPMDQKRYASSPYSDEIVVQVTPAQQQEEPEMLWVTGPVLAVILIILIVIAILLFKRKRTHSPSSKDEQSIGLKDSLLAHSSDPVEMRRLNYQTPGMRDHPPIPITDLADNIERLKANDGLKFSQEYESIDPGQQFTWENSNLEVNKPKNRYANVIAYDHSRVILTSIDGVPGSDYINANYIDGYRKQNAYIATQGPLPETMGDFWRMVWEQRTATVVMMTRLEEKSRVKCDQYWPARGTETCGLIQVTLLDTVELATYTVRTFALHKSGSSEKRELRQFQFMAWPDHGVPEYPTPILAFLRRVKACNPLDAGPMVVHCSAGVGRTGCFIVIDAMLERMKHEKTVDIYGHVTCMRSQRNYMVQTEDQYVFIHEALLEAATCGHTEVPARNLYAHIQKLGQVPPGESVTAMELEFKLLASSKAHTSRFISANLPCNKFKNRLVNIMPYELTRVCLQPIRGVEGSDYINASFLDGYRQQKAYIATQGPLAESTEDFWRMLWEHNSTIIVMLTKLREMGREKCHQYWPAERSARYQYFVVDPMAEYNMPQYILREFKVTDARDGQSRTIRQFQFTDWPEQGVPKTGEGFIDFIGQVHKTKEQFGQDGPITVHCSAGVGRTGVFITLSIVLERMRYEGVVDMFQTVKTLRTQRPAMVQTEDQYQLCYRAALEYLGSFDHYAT

[6] = Uptake of 2-DOG (2-deoxyglucose) into L6 myocytes in the presence of half-maximal concentration of insulin at 100 uM; assay type: functional, Rattus norvegicus
How it was run: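 L6 myotubes are exposed to compound at 100 µM with 10 nM insulin, a dose eliciting about 50% of maximal uptake. The initial rate of 2-[3H]deoxyglucose uptake is measured, with L-[14C]glucose marking extracellular space, and normalized to recovered lysate protein. Net insulin-dependent transport with inhibitor is expressed as a percent of that without inhibitor.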

[7] = molecular target: T2, Tyrosine-protein phosphatase non-receptor type 1 (Homo sapiens); experiment: Inhibitory activity against human protein tyrosine phosphatase 1B (PTP1B) at a concentration of 100 uM; how it was run: as §1
[8] = molecular target: T3, Tyrosine-protein phosphatase non-receptor type 11 (Homo sapiens) (UniProt Q06124); experiment: Inhibition of recombinant human phosphatase (SHP-2) at a concentration of 100 uM; how it was run: as §1
T3 sequence (whole entry): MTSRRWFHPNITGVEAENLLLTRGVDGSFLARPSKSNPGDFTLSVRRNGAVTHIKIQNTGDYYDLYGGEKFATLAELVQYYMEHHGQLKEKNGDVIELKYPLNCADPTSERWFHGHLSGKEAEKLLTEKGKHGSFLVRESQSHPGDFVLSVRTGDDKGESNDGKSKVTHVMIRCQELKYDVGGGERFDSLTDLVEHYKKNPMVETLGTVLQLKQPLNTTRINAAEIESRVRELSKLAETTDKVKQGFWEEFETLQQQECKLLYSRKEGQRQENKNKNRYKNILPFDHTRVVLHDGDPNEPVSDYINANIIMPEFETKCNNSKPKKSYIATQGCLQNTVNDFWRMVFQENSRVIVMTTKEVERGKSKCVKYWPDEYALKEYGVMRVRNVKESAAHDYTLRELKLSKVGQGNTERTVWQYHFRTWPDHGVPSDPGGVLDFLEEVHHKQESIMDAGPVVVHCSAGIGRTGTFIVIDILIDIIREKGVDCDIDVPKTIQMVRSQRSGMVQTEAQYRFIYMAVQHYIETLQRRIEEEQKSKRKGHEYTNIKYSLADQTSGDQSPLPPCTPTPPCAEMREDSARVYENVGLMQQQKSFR

[9] = molecular target: T3, Tyrosine-protein phosphatase non-receptor type 11 (Homo sapiens); experiment: Inhibitory activity against phosphatase ([…]) at a concentration of 100 uM; how it was run: as §1

| Ki [1] [nM] | inhibition [2] [%] | inhibition [3] [%] | inhibition [4] [%] | inhibition [5] [%] | inhibition [7] [%] | inhibition [8] [%] | inhibition [9] [%] | Compound | Control Uptake [6] [%] |
| --- | --- | --- | --- | --- | --- | --- | --- | --- | --- |
| 220 | – | – | – | – | – | – | – | CCCCCNC(=O)[C@H](Cc1ccc(OCC(=O)O)c(C(=O)O)c1)NC(=O)[C@H](Cc1ccccc1)NC(=O)CCC(=O)O | – |
| – | 1 | 3 | 54 | 0 | – | – | – | CCCCCCCCCCCCCCCCCC(=O)N[C@@H](Cc1ccccc1)C(=O)N[C@@H](Cc1ccc(OCC(=O)O)c(C(=O)O)c1)C(=O)NCCCCC | – |
| – | 10 | 50 | – | 0 | 90 | 5 | – | CCCCCNC(=O)[C@H](Cc1ccc(OC(C(=O)O)C(=O)O)cc1)NC(=O)[C@H](Cc1ccc(O)cc1)NC(=O)OC(C)(C)C | 96 |
| – | 3 | 29 | – | 4 | 90 | 3 | – | CCCCCNC(=O)[C@H](Cc1ccc(OC(C(=O)O)C(=O)O)cc1)NC(=O)[C@H](Cc1ccc2ccccc2c1)NC(=O)OC(C)(C)C | 62 |
| 5000 | – | – | – | – | – | – | – | CCCC[C@H](NC(=O)[C@H](Cc1ccc(OS(=O)(=O)O)cc1)NC(=O)[C@H](CC(=O)O)NC(C)=O)C(N)=O (Ac-Asp-[sY]-[Nle]-NH2) | – |
| – | 12 | 54 | – | 0 | 92 | 14 | – | CCCCCNC(=O)[C@H](Cc1ccc(OC(C(=O)O)C(=O)O)cc1)NC(=O)[C@H](Cc1ccccc1)NC(=O)CCN(CC)CC | 89 |
| 700 | 57 | 91 | – | 0 | – | 10 | – | CCCCCNC(=O)[C@H](Cc1ccc(OCC(=O)O)c(C(=O)O)c1)NC(=O)[C@H](Cc1ccccc1)NC(=O)Cn1nnnc1S | 89 |
| 14000 | 7 | 36 | – | 0 | 83 | 3 | – | CCCCCNC(=O)[C@H](Cc1ccc(OC(C(=O)O)C(=O)O)cc1)NC(=O)[C@H](C)NC(=O)OC(C)(C)C | 88 |
| – | 5 | 25 | – | 0 | 82 | 4 | – | CCCCCNC(=O)[C@H](Cc1ccc(OC(C(=O)O)C(=O)O)cc1)NC(=O)[C@H](CCSC)NC(=O)OC(C)(C)C | 74 |
| – | 19 | 65 | – | 6 | 94 | 11 | – | CCCCCNC(=O)[C@H](Cc1ccc(OC(C(=O)O)C(=O)O)cc1)NC(=O)[C@H](Cc1ccccc1)NC(=O)CCOC | 104 |
| – | 14 | 62 | – | 2 | 93 | 8 | – | CCCCCNC(=O)[C@H](Cc1ccc(OC(C(=O)O)C(=O)O)cc1)NC(=O)[C@H](Cc1ccccc1)NC(=O)CCNC(=O)OC(C)(C)C | 87 |
| – | 9 | 40 | – | 0 | 85 | 8 | – | CCCCCNC(=O)[C@H](Cc1ccc(OC(C(=O)O)C(=O)O)cc1)NC(=O)[C@H](CC(N)=O)NC(=O)OC(C)(C)C | 110 |
| – | 7 | 21 | – | 0 | 67 | 6 | – | CCCCCNC(=O)[C@H](Cc1ccc(OC(C(=O)O)C(=O)O)cc1)NC(=O)[C@H](CC[S+](C)[O-])NC(=O)OC(C)(C)C (stereo not given in full) | 70 |
| – | 9 | 40 | – | 21 | 86 | 6 | – | CCCCCNC(=O)[C@H](Cc1ccc(OC(C(=O)O)C(=O)O)cc1)NC(=O)[C@H](Cc1ccccc1)NC(=O)NC(C)(C)C | 93 |
| 1400 | 22 | 74 | – | 0 | – | 12 | – | CCCCCNC(=O)[C@H](Cc1ccc(OCC(=O)O)c(C(=O)O)c1)NC(=O)[C@H](Cc1ccccc1)NC(=O)CCc1ccccc1 | 136 |
| – | 4 | 24 | – | 3 | 76 | 5 | – | CCCCCNC(=O)[C@H](Cc1ccc(OC(C(=O)O)C(=O)O)cc1)NC(=O)[C@H](CC(C)C)NC(=O)OC(C)(C)C | 84 |
| 590 | 39 | 85 | – | 0 | – | 28 | – | CCCCCNC(=O)[C@H](Cc1ccc(OCC(=O)O)c(C(=O)O)c1)NC(=O)[C@H](Cc1ccccc1)NC(=O)Cc1ccc(C(F)(F)F)cc1 | 130 |
| – | 3 | 18 | 0 | 0 | 72 | – | – | CCCCCNC(=O)[C@H](Cc1ccc(OC(C(=O)O)C(=O)O)cc1)NC(=O)[C@@H](NC(=O)OC(C)(C)C)C(C)C | – |
| – | 3 | 19 | – | 3 | 71 | 0 | – | CCCCCNC(=O)[C@H](Cc1ccc(OC(C(=O)O)C(=O)O)cc1)NC(=O)[C@H](COCc1ccccc1)NC(=O)OC(C)(C)C | 79 |
| – | 9 | 40 | – | 0 | 86 | 8 | – | CCCCCNC(=O)[C@H](Cc1ccc(OC(C(=O)O)C(=O)O)cc1)NC(=O)[C@H](Cc1ccccc1)NS(C)(=O)=O | 93 |
| – | 1 | 18 | – | 4 | 88 | 0 | – | CCCCCNC(=O)[C@H](Cc1ccc(OC(C(=O)O)C(=O)O)cc1)NC(=O)[C@H](CC1CCCCC1)NC(=O)OC(C)(C)C | 93 |
| 670 | 46 | 87 | – | 5 | – | 25 | – | CCCCCNC(=O)[C@H](Cc1ccc(OCC(=O)O)c(C(=O)O)c1)NC(=O)[C@H](Cc1ccccc1)NC(=O)Cc1ccc(OC)cc1 | 141 |
| 9000 | 7 | 48 | – | 27 | 91 | – | 10 | CCCCCNC(=O)[C@H](Cc1ccc(OC(C(=O)O)C(=O)O)cc1)NC(=O)[C@H](Cc1ccccc1)NC(=O)OC(C)(C)C | 88 |
| – | 2 | 17 | – | 7 | 77 | 0 | – | CCCCCNC(=O)[C@H](Cc1ccc(OC(C(=O)O)C(=O)O)cc1)NC(=O)[C@H](CCc1ccccc1)NC(=O)OC(C)(C)C | 104 |
| – | 3 | 33 | – | 34 | 86 | 8 | – | CCCCCNC(=O)[C@H](Cc1ccc(OC(C(=O)O)C(=O)O)cc1)NC(=O)[C@H](Cc1cccc2ccccc12)NC(=O)OC(C)(C)C | 84 |

| Compound | Ki [1] [nM] | inhibition [2] [%] | inhibition [3] [%] | inhibition [4] [%] | inhibition [5] [%] | inhibition [7] [%] | inhibition [8] [%] | inhibition [9] [%] | Control Uptake [6] [%] |
| --- | --- | --- | --- | --- | --- | --- | --- | --- | --- |
| CCCCCNC(=O)[C@H](Cc1ccc(OCC(=O)O)c(C(=O)O)c1)NC(=O)[C@H](Cc1ccccc1)NC(=O)Oc1ccccc1 | 870 | 43 | 85 | – | 0 | – | 11 | – | 103 |
